Calls of active or inactive are those of the source. The calls are words filed in the database; no cut-off is given here.
Legend:
[1] = Maximum plasma concentration in BALB/c mouse at 25 mg/kg, po via gavage by […]; format: ADME, organism-based; design: dose 25 mg/kg, route oral
How it was run: (§1)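 Single oral gavage dose of 25 mg/kg in BALB/c mice; blood sampled at 1, 2, 4, 6, 10, 16, 24 h. Plasma is diluted in PBS with ketoconazole internal standard, extracted with 80% acetonitrile, dried and redissolved. Analysed by reversed-phase HPLC with UV at 291/250 nm, 0.1 μM detection limit. Lifetime is time until undetectable.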

[2] = Drug uptake in BALB/c mouse lungs at 25 mg/kg, po via gavage measured after 4 hrs post dose by […]; format: ADME, organism-based, Lung; conditions: read-out: Drug uptake
How it was run: (§2)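 BALB/c mice get a single oral gavage dose of 25 mg/kg; tissues are collected 4 h post-dose. About 100 mg tissue is diluted 5-fold in PBS and homogenized. Homogenate is extracted as for plasma (ketoconazole internal standard, acetonitrile extraction) and quantified by HPLC-UV at 291 nm, 0.1 μM detection limit, n=2.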

[3] = Half life in CD1 mouse liver microsomes at 1 uM preincubated for 5 mins followed by NADPH addition and measured by LC/MS/MS analysis; format: ADME, microsome; conditions: mouse, microsomes, 1 µM
[4] = Cmax in BALB/c mouse at 25 mg/kg, po via gavage measured after 2 hrs post dose by […]; format: ADME, organism-based; design: dose 25 mg/kg, route oral; conditions: in vivo; how it was run: as §1
[5] = Intrinsic clearance in Sprague-Dawley rat liver microsomes at 1 uM preincubated for 5 mins followed by NADPH addition and measured after 45 mins by LC/MS/MS analysis; format: ADME, microsome; conditions: read-out: CLH
[6] = Half life in human liver microsomes at 1 uM preincubated for 5 mins followed by NADPH addition and measured by LC/MS/MS analysis; format: ADME, microsome; conditions: microsomes, 1 µM
[7] = Half life in Sprague-Dawley rat liver microsomes at 1 uM preincubated for 5 mins followed by NADPH addition and measured by LC/MS/MS analysis; format: ADME, microsome; conditions: microsomes, 1 µM
[8] = Plasma concentration in BALB/c mouse assessed as time until the compound becomes undetectable at 25 mg/kg, po via gavage […]; format: ADME, organism-based; conditions: in vivo; how it was run: as §1
[9] = Drug uptake in BALB/c mouse liver at 25 mg/kg, po via gavage measured after 4 hrs post dose by […]; format: ADME, organism-based; conditions: read-out: Drug uptake; how it was run: as §2
[10] = Hepatic clearance in Sprague-Dawley rat liver microsomes at 1 uM preincubated for 5 mins followed by NADPH addition and measured after 45 mins by LC/MS/MS analysis; format: ADME, microsome
How it was run: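 Pooled liver microsomes at 0.5 mg/mL: human (mixed gender), male Sprague-Dawley rat, or male CD-1 mouse, with test compound at 1 μM, triplicate. In vitro t1/2 is scaled to CLint (45 mg microsomes/g liver; 45 g liver/kg scaling factor). CLhep uses well-stirred model with hepatic blood flow 21 (human), 70 (rat), 90 (mouse) mL/min/kg.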

[11] = Drug uptake in BALB/c mouse heart at 25 mg/kg, po via gavage measured after 4 hrs post dose by […]; format: ADME, organism-based; conditions: read-out: Drug uptake; how it was run: as §2
[12] = Drug uptake in BALB/c mouse brain at 25 mg/kg, po via gavage measured after 4 hrs post dose by […]; format: ADME, organism-based; conditions: read-out: Drug uptake; how it was run: as §2
[13] = Intrinsic clearance in human liver microsomes at 1 uM preincubated for 5 mins followed by NADPH addition and measured after 45 mins by LC/MS/MS analysis; format: ADME, microsome; conditions: read-out: CLH
[14] = Lipophilicity, log P of the compound; format: physicochemical; conditions: octanol/water
[15] = Hepatic clearance in human liver microsomes at 1 uM preincubated for 5 mins followed by NADPH addition and measured after 45 mins by LC/MS/MS analysis; format: ADME, microsome
[16] = Intrinsic clearance in CD1 mouse liver microsomes at 1 uM preincubated for 5 mins followed by NADPH addition and measured after 45 mins by LC/MS/MS analysis; format: ADME, microsome; conditions: read-out: CLH
[17] = Drug uptake in BALB/c mouse blood at 25 mg/kg, po via gavage measured after 4 hrs post dose by […]; format: ADME, organism-based; conditions: read-out: Drug uptake; how it was run: as §2
[18] = Drug uptake in BALB/c mouse spleen at 25 mg/kg, po via gavage measured after 4 hrs post dose by […]; format: ADME, organism-based; conditions: read-out: Drug uptake; how it was run: as §2
[19] = Hepatic clearance in CD1 mouse liver microsomes at 1 uM preincubated for 5 mins followed by NADPH addition and measured after 45 mins by LC/MS/MS analysis; format: ADME, microsome
Mus musculus [20] = test: Toxicity in Swiss Webster mouse assessed as effect on skin at 200 mg/kg, po administered as single dose measured after 48 hrs; format: organism-based; conditions: in vivo
How it was run: (§3)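 Swiss Webster mice (21–23 g, n=3) get a single oral 200 mg/kg dose, given as in the PK study. They are inspected for toxic and sub-toxic signs per OECD guidelines (behaviour, motility, neurological state, skin, fur), and body weight is tracked 0–48 h. At 48 h, mice are euthanized and organ weights are normalized to body weight. Blood is taken for haematology and plasma biochemistry.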

[21] = molecular target: Sterol 14-alpha demethylase (Trypanosoma cruzi (strain CL Brener)) (UniProt Q7Z1V1); test: Inhibition of Trypanosoma cruzi Y CYP51 expressed in Escherichia coli using [3-3H]-eburicol as substrate after 60 mins by LC-MS analysis
Sterol 14-alpha demethylase (Trypanosoma cruzi (strain CL Brener)), sequence (Q7Z1V1 whole entry, looked up): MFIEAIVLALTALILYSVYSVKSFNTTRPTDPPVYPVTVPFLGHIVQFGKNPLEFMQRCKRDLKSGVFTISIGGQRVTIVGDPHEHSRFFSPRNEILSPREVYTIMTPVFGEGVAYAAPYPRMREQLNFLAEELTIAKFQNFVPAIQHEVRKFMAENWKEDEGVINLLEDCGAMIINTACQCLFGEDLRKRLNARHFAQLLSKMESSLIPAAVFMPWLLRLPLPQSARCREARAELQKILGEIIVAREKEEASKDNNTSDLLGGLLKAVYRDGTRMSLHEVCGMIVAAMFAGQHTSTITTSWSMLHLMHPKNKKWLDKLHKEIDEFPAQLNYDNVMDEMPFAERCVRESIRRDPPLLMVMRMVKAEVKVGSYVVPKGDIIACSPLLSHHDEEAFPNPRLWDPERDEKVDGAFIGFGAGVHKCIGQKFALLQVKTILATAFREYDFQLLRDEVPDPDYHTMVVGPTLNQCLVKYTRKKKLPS
How it was run: (§4)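 Reconstituted reaction: 1 μM purified CYP51, 2 μM T. brucei NADPH-P450 reductase, 100 μM dilauroylphosphatidylcholine, isocitrate dehydrogenase/isocitrate regeneration, 50 mM K phosphate pH 7.2, 10% glycerol. [3-3H]sterol substrate at 50 μM final (eburicol for T. cruzi; obtusifoliol for T. brucei and L. infantum) with inhibitor at 1.1 μM final. Preincubate 60 s at 37 °C, start with 100 μM NADPH, run 60 min, EtOAc extraction. Gives % inhibition of 14α-demethylation, triplicate, mean ± SD.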

Mus musculus [22] = test: Toxicity in Swiss Webster mouse assessed as effect on spleen weight at 200 mg/kg, po administered as single dose measured after 48 hrs; format: organism-based; conditions: in vivo; how it was run: as §3
Trypanosoma cruzi [23] = test: Antiparasitic activity against GFP-expressing Trypanosoma cruzi Y amastigote formss infected in cardiomyocytes assessed as reduction in rate of parasite multiplication within infected cardiomyocytes measured at 72 hrs post infection by fluorescence microscopy; format: functional, organism-based
How it was run: (§5)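 GFP-expressing trypomastigotes (Tulahuen or Y strain) infect cardiomyocyte monolayers at 10 parasites per cell, in DMEM + 10% FBS. Unbound parasites are washed off. At 24 h of infection, inhibitors at 0.5–25 nM in DMSO/DMEM are added and cultured 48 h. Read-out is at 72 h post-infection as GFP fluorescence (RFU) after PBS wash; microscopy uses paraformaldehyde fixation, DAPI and phalloidin stain. Triplicate.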

[24] = molecular target: Putative lanosterol 14-alpha-demethylase (Leishmania infantum) (UniProt A2TEF2); test: Inhibition of Leishmania infantum CYP51 expressed in Escherichia coli using [3-3H]-obtusifoliol as substrate after 60 mins by LC-MS analysis; how it was run: as §4
Putative lanosterol 14-alpha-demethylase (Leishmania infantum), sequence (A2TEF2 1-480): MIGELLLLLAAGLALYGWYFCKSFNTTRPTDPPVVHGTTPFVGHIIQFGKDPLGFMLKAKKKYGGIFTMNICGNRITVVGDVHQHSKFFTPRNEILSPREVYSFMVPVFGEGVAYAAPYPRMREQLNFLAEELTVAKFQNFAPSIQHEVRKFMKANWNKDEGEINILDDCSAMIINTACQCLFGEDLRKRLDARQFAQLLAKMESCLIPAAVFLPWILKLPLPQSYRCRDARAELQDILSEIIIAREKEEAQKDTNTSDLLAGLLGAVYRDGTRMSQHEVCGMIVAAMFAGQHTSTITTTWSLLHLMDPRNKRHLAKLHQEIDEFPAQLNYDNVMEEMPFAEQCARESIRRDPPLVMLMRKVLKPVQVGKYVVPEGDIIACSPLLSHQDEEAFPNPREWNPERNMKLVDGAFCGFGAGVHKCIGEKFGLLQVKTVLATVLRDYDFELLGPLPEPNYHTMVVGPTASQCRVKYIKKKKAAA

Mus musculus [25] = test: Toxicity in Swiss Webster mouse assessed as effect on liver weight at 200 mg/kg, po administered as single dose measured after 48 hrs; format: organism-based; conditions: in vivo; how it was run: as §3
[26] = molecular target: Sterol 14-alpha demethylase (Trypanosoma cruzi (strain CL Brener), UniProt Q7Z1V1); test: Binding affinity to Trypanosoma cruzi Y CYP51A expressed in Escherichia coli
Sterol 14-alpha demethylase, sequence (Q7Z1V1 whole entry): as the sequence (Q7Z1V1 whole entry, looked up) above
How it was run: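 Recombinant CYP51A from Y strain T. cruzi, expressed in E. coli and purified, titrated spectrally at 0.5 μM P450 in 5 cm path cuvettes with ligand over 0.1–1 μM. Type of absorbance change in difference spectra Δ(A430-A411) plotted against ligand concentration. Apparent Kd obtained by fitting to the Morrison quadratic tight-binding equation by nonlinear regression.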

Mus musculus [27] = test: Toxicity in Swiss Webster mouse assessed as effect on fur profile at 200 mg/kg, po administered as single dose measured after 48 hrs; format: organism-based; conditions: in vivo; how it was run: as §3
Mus musculus [28] = test: Toxicity in Swiss Webster mouse assessed as effect on neurological conditions at 200 mg/kg, po administered as single dose measured after 48 hrs; format: organism-based; conditions: in vivo; how it was run: as §3
Mus musculus [29] = test: Toxicity in Swiss Webster mouse assessed as effect on heart weight at 200 mg/kg, po administered as single dose measured after 48 hrs; format: organism-based; conditions: in vivo; how it was run: as §3
[30] = molecular target: Putative lanosterol 14-alpha-demethylase (Leishmania infantum, UniProt A2TEF2); test: Binding affinity to Leishmania infantum CYP51 expressed in Escherichia coli
Putative lanosterol 14-alpha-demethylase, sequence (A2TEF2 whole entry): as the sequence (A2TEF2 1-480) above
How it was run: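 Purified E. coli-expressed L. infantum CYP51 at 0.5 μM is titrated with ligand at 0.1–1 μM in 5 cm path cuvettes. Difference-spectrum absorbance change Δ(A430−A411) is plotted against ligand concentration. Apparent Kd comes from a Morrison (quadratic) tight-binding fit by nonlinear regression.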

Mus musculus [31] = test: Toxicity in Swiss Webster mouse assessed as effect on lung weight at 200 mg/kg, po administered as single dose measured after 48 hrs; format: organism-based; conditions: in vivo; how it was run: as §3
Mus musculus [32] = test: Toxicity in Swiss Webster mouse assessed as effect on body weight at 200 mg/kg, po administered as single dose measured after 48 hrs; format: organism-based; conditions: in vivo; how it was run: as §3
Mus musculus [33] = test: Toxicity in Swiss Webster mouse assessed as alteration in body to organ ratio at 200 mg/kg, po administered as single dose measured after 48 hrs; format: organism-based; conditions: in vivo; how it was run: as §3
[34] = molecular target: Lanosterol 14-alpha-demethylase (Trypanosoma brucei brucei (strain 927/4 GUTat10.1)) (UniProt Q385E8); test: Inhibition of Trypanosoma brucei […] CYP51 expressed in Escherichia coli using [3-3H]-obtusifoliol as substrate after 60 mins by LC-MS analysis; how it was run: as §4
Lanosterol 14-alpha-demethylase (Trypanosoma brucei brucei (strain 927/4 GUTat10.1)), sequence (Q385E8 1-481): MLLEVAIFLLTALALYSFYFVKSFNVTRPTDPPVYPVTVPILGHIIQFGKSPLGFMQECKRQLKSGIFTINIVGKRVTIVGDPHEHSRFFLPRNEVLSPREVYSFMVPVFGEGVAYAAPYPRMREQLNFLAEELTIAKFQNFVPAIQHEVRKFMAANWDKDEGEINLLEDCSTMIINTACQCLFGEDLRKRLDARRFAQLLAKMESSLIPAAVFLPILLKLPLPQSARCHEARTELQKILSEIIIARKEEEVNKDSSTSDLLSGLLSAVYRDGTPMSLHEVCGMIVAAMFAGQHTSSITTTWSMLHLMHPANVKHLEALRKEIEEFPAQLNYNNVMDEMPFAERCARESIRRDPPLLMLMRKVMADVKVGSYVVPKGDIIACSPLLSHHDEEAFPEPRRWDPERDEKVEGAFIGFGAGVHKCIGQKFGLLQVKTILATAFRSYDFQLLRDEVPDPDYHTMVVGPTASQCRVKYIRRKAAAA

Mus musculus [35] = test: Toxicity in Swiss Webster mouse assessed as effect on animal behavior at 200 mg/kg, po administered as single dose measured after 48 hrs; format: organism-based; conditions: in vivo; how it was run: as §3
Mus musculus [36] = test: Toxicity in Swiss Webster mouse at 200 mg/kg, po administered as single dose measured after 48 hrs measured at 48 hrs post dose; format: organism-based; conditions: in vivo; how it was run: as §3
Mus musculus [37] = test: Toxicity in Swiss Webster mouse assessed as effect on kidney weight at 200 mg/kg, po administered as single dose measured after 48 hrs; format: organism-based; conditions: in vivo; how it was run: as §3
Mus musculus [38] = test: Toxicity in Swiss Webster mouse assessed as effect on motility at 200 mg/kg, po administered as single dose measured after 48 hrs; format: organism-based; conditions: in vivo; how it was run: as §3
Trypanosoma cruzi [39] = test: Antiparasitic activity against GFP-expressing Trypanosoma cruzi Tulahuen amastigote formss infected in cardiomyocytes assessed as reduction in rate of parasite multiplication within infected cardiomyocytes measured at 72 hrs post infection by fluorescence microscopy; format: functional, organism-based; how it was run: as §5
Mus musculus [40] = test: Toxicity in Swiss Webster mouse assessed as effect on biochemical plasma parameters at 200 mg/kg, po administered as single dose measured after 48 hrs; format: organism-based; conditions: in vivo; how it was run: as §3

O=C(N[C@@H](Cn1ccnc1)c1ccc(-c2ccccc2)cc1Cl)c1ccc(-c2nnc(-c3ccccc3)o2)cc1
Cmax [1]: 28 µM | concentration at 4 h [2]: 8 µM | t1/2 [3]: 2.67 h | Cmax [4]: 28 µM | CLint scaled at 1 µM [5]: 142 mL/min/kg | t1/2 [6]: 1 h | t1/2 [7]: 0.333 h | Time [8]: < 10 h | concentration at 4 h [9]: 21 µM | CLhep predicted at 1 µM [10]: 46.9 mL/min/kg | concentration at 4 h [11]: 5 µM | concentration at 4 h [12]: 0.1 µM | CLint scaled at 1 µM [13]: 20.9 mL/min/kg | logP [14]: 5.68 | CLhep predicted at 1 µM [15]: 10.5 mL/min/kg | CLint scaled at 1 µM [16]: 34.2 mL/min/kg | concentration at 4 h [17]: 9 µM | concentration at 4 h [18]: 5 µM | CLhep predicted at 1 µM [19]: 24.8 mL/min/kg

O=C(N[C@@H](Cn1ccnc1)c1ccc(Cl)cc1Cl)c1ccc(-c2nnc(-c3ccc(F)c(F)c3)o2)cc1
Activity (Mus musculus [20]): Non-Toxic | Cmax [1]: 38 µM | inhibition [21]: Active | concentration at 4 h [2]: 46 µM | Activity (Mus musculus [22]): Non-Toxic | EC50 (Trypanosoma cruzi [23]): 3 nM | inhibition [24]: Active | Activity (Mus musculus [25]): Non-Toxic | Kd [26]: 4.2 nM | Activity (Mus musculus [27]): Non-Toxic | Activity (Mus musculus [28]): Non-Toxic | Activity (Mus musculus [29]): Non-Toxic | Kd [30]: 1.7 nM | Time [8]: 16 h | concentration at 4 h [9]: 38 µM | Activity (Mus musculus [31]): Non-Toxic | concentration at 4 h [11]: 36 µM | concentration at 4 h [12]: 8 µM | Activity (Mus musculus [32]): Non-Toxic | Activity (Mus musculus [33]): Non-Toxic | inhibition [34]: Active | CLint scaled at 1 µM [16]: 55.8 mL/min/kg | concentration at 4 h [17]: 36 µM | Activity (Mus musculus [35]): Non-Toxic | NOAEL (Mus musculus [36]): > 200 mg/kg | Activity (Mus musculus [37]): Non-Toxic | Activity (Mus musculus [38]): Non-Toxic | EC50 (Trypanosoma cruzi [39]): 1.6 nM | Activity (Mus musculus [40]): Non-Toxic | concentration at 4 h [18]: 28 µM | CLhep predicted at 1 µM [19]: 34.5 mL/min/kg

Reference: ChEMBL document CHEMBL4257584, “Sterol 14α-Demethylase Structure-Based Optimization of Drug Candidates for Human Infections with the Protozoan Trypanosomatidae” (J Med Chem, 2018)
